Data reported in article PMC11565791 (bioRxiv, 2025).

Tests used:
H3K9 methylation states = settings: faster than H3K9me2 to me3; ref Al-Sady et al. 2013; cited from earlier work
H3K9me0 mononucleosomes = assay: Fluorescence polarization, H3K9me0 mononucleosome; format: binding; settings: Figure 7C, SFigure 10D
Procedure, shortened: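 Reconstituted H3K9me0 mononucleosomes on fluorescein-labelled 601 DNA were fixed at 25 nM. Purified Swi6, either unphosphorylated or co-expressed with casein kinase II catalytic subunits, was titrated at 0–200 μM. Fluorescence polarization was read at ex 485 / em 528 nm and fitted to a Kd equation.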

H3Kc9me3 mononucleosomes = assay: Fluorescence polarization, H3Kc9me3; format: binding; settings: Figure 7C, SFigure 10D
[1] = tested on: Clr4 (H3K9me2 mononucleosome substrate); assay: Single turnover H3K9me2 to H3K9me3 conversion by Clr4; format: biochemical, S. pombe; settings: 5 μM Clr4, 1 mM SAM, 500 nM H3K9me2 nucleosomes, 25°C
Procedure, shortened: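 Purified Clr4 (5 μM) was preincubated for 5 min at 25°C with 1 mM SAM and varying Swi6 concentrations (unphosphorylated or phosphorylated). Reactions were started by adding commercial H3K9me2 nucleosomes to 500 nM. Timepoints were stopped by boiling in Laemmli buffer, run on 18% SDS-PAGE and blotted for H3K9me3 and H4. Signals were quantified against H3K9me3 nucleosome standard curves and fitted to a single exponential rise.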

Swi6 oligomerization = assay: Glutaraldehyde crosslinking western, oligomerization; format: biochemical; settings: 0.01% glutaraldehyde, 2 h, room temperature; compared to pSwi6; Figure 7B
Procedure, shortened: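 Purified Swi6 in storage buffer (25 mM HEPES pH 7.5, 100 mM KCl, 10% glycerol, 10 mM βME) was tested at various protein concentrations. It was crosslinked with 0.01% glutaraldehyde for 2 h at room temperature, then quenched with 50 mM Tris pH 7.4. Samples were diluted to 4.2 μM, run on 4–12% Tris-glycine gradient gels and analysed by western blot with fluorescent detection.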

Molecule	rate of H3K9me0 to me1 and me1 to me2 conversion relative to me2 to me3 (H3K9 methylation states) [X]	increase in affinity towards H3K9me0 nucleosome versus pSwi6 (H3K9me0 mononucleosomes) [X]	increase in affinity towards H3Kc9me3 nucleosome versus pSwi6 (H3Kc9me3 mononucleosomes) [X]	effect on conversion of H3K9me2 to H3K9me3 by Clr4 [1]	propensity to oligomerize (Swi6 oligomerization)
Clr4: H3K9 methylase of S. pombe	10	–	–	–	–
pSwi6^S18/24A: phospho-mutant protein, S18 and S24 mutated to alanines, co-expressed with CKII (protein, left off: 6xHis, N-terminal, cleaved) MKKGGVRSYRRSSTSKRAVIDDDAEPELPSMTKEAIASHKADSGSSDNEVESDHESKSSSKKLKENAKEEEGGEEEEEDEYVVEKVLKHRMARKGGGYEYLLKWEGYDDPSDNTWSSEADCSGCKQLIEAYWNEHGGRPEPSKRKRTARPKKPEAKEPSPKSRKTDEDKHDKDSNEKIEDVNEKTIKFADKSQEEFNENGPPSGQPNGHIESDNESKSPSQKESNESEDIQIAETPSNVTPKKKPSPEVPKLPDNRELTVKQVENYDSWEDLVSSIDTIERKDDGTLEIYLTWKNGAISHHPSTITNKKCPQKMLQFYESHLTFRENE	–	4.5	2.6	decrease in tri-methylation	strongly decreased propensity to oligomerize
